Consider 19 molecules from ChEMBL document CHEMBL4765327, “Design and synthesis of thiourea-based derivatives as Mycobacterium tuberculosis growth and enoyl acyl carrier protein reductase (InhA) inhibitors” (Eur J Med Chem, 2020).

Data set [1] concerns Mycobacterium tuberculosis. Kind of data set: Antimycobacterial activity against Mycobacterium tuberculosis H37Rv assessed as inhibition of microbial growth incubated for 1 week by alamar blue based assay. It counts as functional. The note with it: 168 h, time 1 weeks. Summed up: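 M. tuberculosis H37Rv by Microplate Alamar Blue Assay; MIC reported in μg/mL, with isoniazid, rifampicin and ethambutol run as standard drugs.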

Data set [2] can be described thus: Cytotoxicity against mouse RAW264.7 cells assessed as reduction in cell viability at 50 ug/ml incubated for 72 to 96 hrs by MTT assay. The note with it: at 50 µg/mL, time 72-96 hrs, read-out: INH. Type of data set: cell-based.
The test system of data set [3] is Mycobacterium tuberculosis. Kind of data set: Antimycobacterial activity against Mycobacterium tuberculosis H37Rv assessed as reduction in colony forming unit at 1 to 10 ug/ml incubated for 7 days in nutrient starvation medium by alamar blue based serial dilution method. It counts as functional. The note with it: dose 1-10 µg/ml; time 7 day. Summed up:
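Culture starved in PBS at 37 °C for six weeks, then exposed to compounds, isoniazid or rifampicin at 10 μg/ml for seven days; persisters counted by MPN assay.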

The test system of data set [4] is Mycobacterium tuberculosis. In words: Antimycobacterial activity against Mycobacterium tuberculosis H37Rv infected in mouse primary macrophage cells assessed as reduction in colony forming unit at 10 uM incubated for 48 hrs followed by macrophage lysis and measured after 3 weeks by alamar blue based serial dilution method. It counts as functional. The note with it: time 23 day. Summed up: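 Macrophages infected with M. tuberculosis, then exposed to compounds at 10 μM final for two days; bacteria suspended in 7H9 broth, serially diluted, plates incubated at 37 °C and growth read after three weeks.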

In data set [5] the target is T1, Enoyl-[acyl-carrier-protein] reductase [NADH] (Mycobacterium tuberculosis, UniProt P9WGR1).
T1 sequence (P9WGR1 whole entry): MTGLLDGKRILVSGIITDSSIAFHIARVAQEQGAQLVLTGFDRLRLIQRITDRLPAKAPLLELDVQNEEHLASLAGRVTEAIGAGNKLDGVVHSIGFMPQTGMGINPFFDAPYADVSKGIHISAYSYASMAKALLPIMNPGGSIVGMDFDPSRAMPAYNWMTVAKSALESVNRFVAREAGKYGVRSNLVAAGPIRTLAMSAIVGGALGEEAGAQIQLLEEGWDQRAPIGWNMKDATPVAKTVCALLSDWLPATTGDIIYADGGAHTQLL
In words: Inhibition of recombinant Mycobacterium tuberculosis His6-tagged InHA expressed in Escherichia coli BL21 using trans-2-dodecenoyl-Coenzyme A as substrate. Summed up:
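M. tuberculosis InhA screened at 50 μM, and compounds above 70% inhibition also at 5 μM; triclosan positive control; triplicate assays; IC50 from 4-parameter curve fit using at least seven points.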

For `O=C(NCc1ccccc1Cl)Nc1ccccc1`, in data set [1], the MIC is more than 95.8 µM. The same measure, in the same setting: in the case of `Cc1ccc(NC(=S)Nc2ncccc2C)cc1` it was 97.3 µM; in that of `Cc1cccnc1NC(=S)Nc1ccc(F)cc1`, 47.9 µM. Take `Cc1cccnc1NC(=S)Nc1ccc(I)cc1`: the MIC in data set [1] was 2.11 µM. The cytotoxicity at 50 ug/ml in data set [2] was 31.2%. For the same molecule, the “fold change (FC)” value in data set [3] is reported as 2. As to `COc1ccc(NC(=S)Nc2ncccc2C)cc1`, in data set [1], the MIC was determined as 45.8 µM.

For `O=[N+]([O-])c1ccc(NC(=S)NCc2ccccc2Cl)cc1`, the MIC in data set [1] is 2.42 µM. In addition, the cytotoxicity at 50 ug/ml in data set [2] amounted to 29.9%. Also, the “fold change (FC)” value in data set [3] is reported as 2.6; in data set [4], 1.8. Moreover, in data set [5], the IC50 was 17.7 µM. Turning to `Cc1cccnc1NC(=S)Nc1ccccc1C(F)(F)F`, the MIC in data set [1] is more than 80.4 µM. Same read-out and setting: the result for `Cc1cccnc1NC(=S)Nc1ccc2ccccc2c1` reads more than 85.3 µM; that for `S=C(NCc1ccccc1Cl)Nc1ccccc1`, more than 90.2 µM. As for `Cc1cccnc1NC(=S)Nc1ccc(Br)cc1`, the MIC in data set [1] amounted to 2.42 µM. In addition, in data set [2], the cytotoxicity at 50 ug/ml amounted to 30.8%. In the case of `Cc1cccnc1NC(=S)Nc1cc(C(F)(F)F)cc(C(F)(F)F)c1`, the MIC in data set [1] is more than 66 µM. On to `O=[N+]([O-])c1ccc(NC(=S)NCc2ccccc2Br)cc1`, for which, in data set [1], the MIC was 4.26 µM. Moreover, the cytotoxicity at 50 ug/ml in data set [2] is 24.9%. Further, in data set [5], the IC50 was 15.6 µM.

For `NNC(=O)c1ccncc1` [ISONIAZID], the MIC in data set [1] worked out at 0.36 µM. In addition, the “fold change (FC)” value in data set [3] worked out at 1.4; in data set [4], 2.5.

Consider `Cc1cccnc1NC(=S)Nc1ccc(Cl)cc1Cl`, for which the MIC in data set [1] was 2.5 µM. In addition, the cytotoxicity at 50 ug/ml in data set [2] came out at 34%. In addition, the entries for the “fold change (FC)” value in data set [3] and in data set [4] were 2.3 and 1.4, respectively. `Cc1cccnc1NC(=S)Nc1ccccc1`: in data set [1], the MIC was more than 103 µM. For `O=C(NCc1ccccc1Br)Nc1ccccc1`, the MIC in data set [1] was more than 82 µM.

With `CC[C@@H](CO)NCCN[C@@H](CC)CO` [ETHAMBUTOL], in data set [1], the MIC is 7.6 µM. On to `CO[C@H]1/C=C/O[C@@]2(C)Oc3c(C)c(O)c4c(O)c(c(/C=N/N5CCN(C)CC5)c(O)c4c3C2=O)NC(=O)/C(C)=C\C=C\[C@H](C)[C@H](O)[C@@H](C)[C@@H](O)[C@@H](C)[C@H](OC(C)=O)[C@@H]1C` [RIFAMPIN], for which the MIC in data set [1] is 0.12 µM. Also, the “fold change (FC)” value in data set [3] is given as 1.6. On to `S=C(NCc1ccccc1Br)Nc1ccccc1`, for which the MIC in data set [1] was more than 77.9 µM.
